# Only some compounds are listed: those with a hit (about 2.2% of all), similar ones and a draw of the others.
# 697 NFkB inh: inhibitors of the PMA/ionomycin-induced NF-kB reporter in 697 B cells. 697 B-cell NF-kB luciferase reporter, 16 h. inhibition, % at 4 µM. hit rate 0.33% among 330,000. AID 435022; in the data active means inhibition above about 35%
# NR2E3 ag-1: agonists of human NR2E3 nuclear receptor | AID 602229 | hit rate 0.35% among 360,000 | CHO-S Gal4-NCOR/VP16-NR2E3 two-hybrid, luciferase | Q9Y5X4 | inhibition of corepressor binding, % at 3.98 µM;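 active means inhibition above the mean of all tested compounds plus 3 SD, cut at about 70% in these data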;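 further: 0% = DMSO with NR2E3 transfected cells and 100% = cells lacking NR2E3 construct; higher means lower luciferase signal from less NR2E3 corepressor binding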
# Target sequence (Q9Y5X4 whole entry, looked up, the tested form may be a part): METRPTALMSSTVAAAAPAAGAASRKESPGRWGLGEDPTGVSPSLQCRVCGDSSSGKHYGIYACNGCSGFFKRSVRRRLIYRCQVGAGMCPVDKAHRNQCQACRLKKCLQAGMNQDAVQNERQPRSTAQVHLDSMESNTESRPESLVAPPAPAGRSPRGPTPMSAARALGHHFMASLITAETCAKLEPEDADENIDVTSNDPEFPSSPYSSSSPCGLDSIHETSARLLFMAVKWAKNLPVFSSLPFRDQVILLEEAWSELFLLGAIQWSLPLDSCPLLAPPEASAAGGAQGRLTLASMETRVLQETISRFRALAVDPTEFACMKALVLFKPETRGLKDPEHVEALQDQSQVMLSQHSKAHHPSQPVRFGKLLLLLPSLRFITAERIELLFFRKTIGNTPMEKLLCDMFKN
# NR2E3 ag-2: activates human photoreceptor nuclear receptor NR2E3. Q9Y5X4. GST-NR2E3/biotin-RetCOR TR-FRET, 1536-well. inhibition of corepressor binding, % at 4.78 µM. hit rate 0.12% among 320,000. AID 2300;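 active means percent inhibition above the cutoff of mean plus 3 SD of all tested compounds, set per screening campaign, cut at about 20% in these data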;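 further: 0% = DMSO wells and 100% = biotin wells as full block of FRET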
#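 Material: NR2E3–RetCOR corepressor complex / Incubation: Compound–protein incubation for 5 h at 4 °C / Dosing: compound at 4.8 µM, single dose / Detection: time-resolved FRET / Benchmarks: high control biotin, low control 0.6% DMSO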
# FGF22 binding: shifts melting point of recombinant human FGF22. Q9HCT0. recombinant FGF22 thermal shift, SYPRO orange fluorescence; percent of sucrose octasulfate shift, DMSO zero. activity (Tm shift, normalised), % at 9.99 µM. hit rate 1.5% among 340,000. AID 651658;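 active means mean Tm shift, scaled 0 neutral to 100 positive control, at about 1.3% or above, every replicate too, limit read from the data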
# Target sequence (Q9HCT0 whole entry, looked up): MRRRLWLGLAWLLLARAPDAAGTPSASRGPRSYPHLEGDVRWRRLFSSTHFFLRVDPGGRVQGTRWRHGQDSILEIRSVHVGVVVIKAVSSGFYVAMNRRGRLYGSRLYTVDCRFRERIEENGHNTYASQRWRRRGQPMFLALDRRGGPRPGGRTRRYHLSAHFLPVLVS
# Jurkat NFkB inh: lowers PMA/ionomycin-induced NF-kB signal in Jurkat cells; AID 435003; inhibition, % at 4 µM; PMA/ionomycin-induced NF-kB luciferase reporter, luminescence; hit rate 0.53% among 330,000; in the data active means inhibition above about 50%
# miR122 inh: blocks miR-122 activity in Huh7 sensor cells; Huh7 miR-122 Renilla luciferase sensor, 48 h; neutral wells = 0, positive control = 100; activation (reporter increase), % at 12.5 µM; hit rate 0.3% among 340,000; AID 602342;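 active means mean replicate activation score at least 90 and every replicate individually at or above 90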;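 further: higher luciferase means less miR-122 activity so hits act as miR-122 inhibitors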
# * hit, by the source's call; x = no result shown; [ ] = remark or other dose.
SMILES,697 NFkB inh,NR2E3 ag-1,NR2E3 ag-2,FGF22 binding,Jurkat NFkB inh,miR122 inh
COC(=O)c1c(NC(=O)CSc2ccccc2N)sc(C)c1C,7,12,5,43*,-4,2
CCC(=O)/C=C1/Sc2ccc(OC)cc2N1CCO,-5,-22,0,43*,3,0
COc1cccc(C2C3=C(CCCC3=O)Nc3[nH]n(-c4ccccc4)c(=O)c32)c1 (configuration not stated),12,15,0,0,8,21
O=S(=O)(c1ccc(S(=O)(=O)N(Cc2ccccc2)Cc2ccco2)cc1)N1CCCC1,-2,8,2,x,-12,-1
O=C(c1ccco1)N1CCN(Cc2cc(=O)c(OCc3ccccc3F)co2)CC1,2,-16,2,66*,9,x
C(=C\c1ccco1)/c1nc2ccccc2[nH]1,-3,-112,-6,x,11,x
COc1ccc(CNC(=O)C(=O)NCc2ccncc2)cc1,-7,-9,1,0,-16,x
CN(C)Cc1cc(C(C)(C)c2ccccc2)ccc1O,x,-3,x,43*,x,-2
O=C(CSc1n[nH]c(=O)[nH]c1=O)NC1CC1,8,-37,-2,44*,12,x
C[C@@H]1CCCCO[C@H](CN(C)C(=O)C2CCCCC2)[C@H](C)CN([C@H](C)CO)C(=O)c2cc(NC(=O)Nc3cccc4ccccc34)ccc2O1,x,x,x,-1,x,-9[16.7 µM]
Nc1ccccc1SCc1ccccc1,-6,-9,5,43*,-14,-6
C[C@@H]1CN([C@@H](C)CO)C(=O)Cc2cc(NC(=O)Nc3ccc(F)cc3)ccc2O[C@H]1CN(C)CC1CC1,x,x,x,0,x,7[16.7 µM]
Cc1ccc(NC(=O)COC(=O)Cc2c[nH]c3ccccc23)cc1C,10,21,2,0,9,x
Cc1cccc(CSCCNC(=O)CCSc2ccccc2)c1,5,-11,1,44*,0,-20
O=C(Nc1ccc(Cl)cc1Cl)N1CCN(c2ncccn2)CC1,-1,-17,0,43*,-11,-15
CCC(CC)NC(=O)COC(=O)CCC(=O)c1cccs1,-1,1,3,43*,15,x
CCN1C(=O)/C(=C2/Sc3ccccc3N2CC)S/C1=N\c1ncn[nH]1,10,-17,1,44*,5,-14
COc1cccc(-n2c(SCC(=O)NC3CC3)nc3ccccc3c2=O)c1,x,-2,x,43*,x,4
NNC(=O)c1cncn1-c1ccc(F)cc1,25,13,2,44*,3,x
CC(=O)Nc1cccc(-c2cc(NC(C)=O)c3ncc(-c4cccc(C(C)=O)c4)n3c2)c1,x,19,x,43*,x,x
O=C(Oc1cc(Cl)ccc1Cl)C1=CC=CN2CCS(=O)(=O)N=C12,14,-10,1,16*,-2,-10
O=S(=O)(c1ccccc1)c1cnc(-c2cccnc2)nc1-c1ccccc1,12,-3,1,x,6,-2
COCCNS(=O)(=O)c1ccc2c3c(cccc13)C(=O)N2C,16,-17,8,43*,-18,33
O=C(Cc1ccc(F)cc1)NCC1CCCO1 (configuration not stated),6,-14,0,43*,1,x
Cc1ccc(NS(=O)(=O)c2ccc(C(=O)NCc3ccncc3)cc2)cc1,7,11,3,-1,-1,6
SMILES,697 NFkB inh,NR2E3 ag-1,NR2E3 ag-2,FGF22 binding,Jurkat NFkB inh,miR122 inh
COc1cccc(-c2ccc([C@H]3[C@@H](C#N)N(C(=O)Cc4ccncc4)[C@@H]3CO)cc2)c1,x,x,x,0,x,x
O=C(O)/C=C/c1cn(-c2ccccc2)nc1-c1ccccc1,8,-27,0,0,-2,-1
Cc1ccc2[nH]c(=O)cc(C(=O)OC(C)C)c2c1,3,-31,0,43*,-10,x
CC(C)c1ccc(/C=C/C(=O)CCC(=O)O)cc1,-119,-89,0,0,-12,213*
O=C(C[C@H]1C[C@H]2c3cc(NC(=O)Nc4ccc(C(F)(F)F)cc4)ccc3O[C@H]2[C@@H](CO)O1)NCc1cc(F)ccc1F,x,x,x,0,x,-1[16.7 µM]
Cc1nc(-c2ccccc2)sc1C(=O)O,-10,-63,-1,0,11,-3
C[C@H](CO)N1C[C@H](C)[C@H](CN(C)C(=O)c2ccc3c(c2)OCO3)Oc2ncc(C3=CCCC3)cc2C1=O,x,x,x,0,x,12[16.7 µM]
CC(=O)c1ccc(N2CC(C)(C)C2=O)cc1,-7,-10,3,43*,-9,-5
Cc1sc(NC(=O)Cn2cnnn2)nc1-c1ccc(Cl)cc1,15,-27,1,43*,1,x
COc1ccc(NC(=S)NNC(=O)CNc2ccc(Cl)cc2)cc1,-2,-12,-5,1.4*,-1,x
CCC(=O)Nc1ccc(Cl)c(NC(=S)NC(=O)COc2ccccc2)c1,2,-7,4,44*,0,x
O=C(C[C@H]1C[C@H]2c3cc(NC(=O)C4CCC4)ccc3O[C@H]2[C@@H](CO)O1)NCc1cc(F)ccc1F,x,x,x,0,x,5[16.7 µM]
CC(=O)N1CCN(C(=O)c2ccc(OC3CCN(Cc4ccccn4)CC3)cc2)CC1,-12,15,-1,0,2,0
COc1ccc(COC[C@]23Oc4ccccc4[C@H]([C@H]2COC(=O)c2ccccc2)N(C(=O)CC(C)=O)C(=O)N3C)cc1,x,x,x,0,x,x
CC(C)NCC(O)COc1ccc(Br)cc1 (configuration not stated),-1,8,-4,44*,-5,x
C[C@H](CO)N1C[C@H](C)[C@@H](CN(C)CC2CCCCC2)OCCCC[C@H](C)Oc2ccc(NC(=O)CCCCCC(=O)Nc3ccccc3N)cc2C1=O,x,x,x,0,x,4[16.7 µM]
CCOC(=O)N1CCC(NC(=O)c2cc3cc4cc(OC)ccc4nc3o2)CC1,2,-10,0,x,-5,-6
COc1ccc(S(=O)(=O)Nc2ccc3c(c2)C(=O)N([C@@H](C)CO)C[C@H](C)[C@@H](CN(C)S(=O)(=O)c2cccs2)OCCCC[C@@H](C)O3)cc1,x,x,x,0,x,16[16.7 µM]
Cc1c(C(=O)NCCCN2CCOCC2)oc2ccc(S(=O)(=O)N3CCOCC3)cc12,2,6,4,43*,-12,4
Cc1noc(C)c1S(=O)(=O)Nc1ccc2c(c1)C(=O)N([C@@H](C)CO)C[C@@H](C)[C@H](CN(C)S(=O)(=O)c1cn(C)cn1)OCCCC[C@@H](C)O2,x,x,x,34*,x,-7[16.7 µM]
Cn1c(SCC(N)=O)nnc1-c1ccc(C(C)(C)C)cc1,-20,-5,-2,0,-7,-3

# Screening data: PubChem BioAssay, several laboratories
